Experimental data as given in ChEMBL document CHEMBL3804769, “Antibacterial Diamines Targeting Bacterial Membranes” (J Med Chem, 2016).
In brackets after ≈: the same amount, converted by molar mass. Activity calls are given as the source filed them. No cut-off for these calls is given here.

Experiments:
Pseudomonas aeruginosa [1] = assay: Antibiofilm activity against Pseudomonas aeruginosa PAO1 ATCC 47085 after 24 hrs by crystal violet staining-based spectrophotometry; format: functional, organism-based
Outline: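 PAO1 grown 2 h in LB at 37 °C with shaking, then diluted 1:1000 in 10% LB-PBS to 3 × 10⁵ CFU/mL. Inoculum mixed with serially diluted compound under pegged lids and incubated 24 h at 37 °C static. Peg biofilms washed, stained 15 min with 0.1% crystal violet, and dye eluted in 95% ethanol and read at 600 nm.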

Staphylococcus aureus [2] = assay: Antibacterial activity against Staphylococcus aureus RN4220 ATCC 35556 incubated overnight by microbroth dilution method; format: functional
Outline: (§1)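 Bacteria grown in LB medium. CLSI microbroth dilution in 96-well plates, overnight at 37 °C without shaking. MIC99 taken as the lowest concentration giving complete growth inhibition. Three independent determinations, reported as mean ± SD.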

Escherichia coli = assay: Antibacterial activity against Escherichia coli ANS1 incubated overnight by microbroth dilution method; format: functional; outline: as §1
Pseudomonas aeruginosa [3] = assay: Antibacterial activity against Pseudomonas aeruginosa PAO1 ATCC 47085 incubated overnight by microbroth dilution method; format: functional; outline: as §1
Staphylococcus aureus [4] = assay: Bactericidal activity against Staphylococcus aureus RN4220 ATCC 35556 in exponential-phase assessed as reduction in bacterial burden at 4 times MIC99 after 2 to 6 hrs by time-kill assay; format: functional, organism-based
Outline: (§2)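 Overnight cultures washed and resuspended in PBS, then diluted 100-fold into LB (exponential-phase model) or into 1% PBS (stationary-phase model). Test agent added at 4× MIC99. Incubated at 37 °C with shaking at 200 rpm. CFU counted on LB agar at 0, 2, 4 and 6 h.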

Pseudomonas aeruginosa [5] = assay: Bactericidal activity against Pseudomonas aeruginosa PAO1 ATCC 47085 in exponential-phase assessed as reduction in bacterial burden at 4 times MIC99 upto 6 hrs by time-kill assay; format: functional; outline: as §2
Staphylococcus aureus [6] = assay: Bactericidal activity against Staphylococcus aureus RN4220 ATCC 35556 in stationary-phase assessed as reduction in bacterial burden at 4 times MIC99 after 2 to 6 hrs by time-kill assay; format: functional, organism-based; outline: as §2
Staphylococcus aureus [7] = assay: Bactericidal activity against Staphylococcus aureus RN4220 ATCC 35556 in stationary-phase assessed as reduction in bacterial burden at 4 times MIC99 after 4 hrs by time-kill assay; format: functional
Outline: (§3)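 Overnight LB cultures of RN4220 or PAO1 washed and resuspended in PBS, then diluted 100-fold into LB (exponential phase) or 1% PBS (stationary phase). Compound added at 4× MIC99, and cultures shaken at 200 rpm at 37 °C. Viable counts taken by dilution plating on LB agar at 0, 2, 4 and 6 h.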

Pseudomonas aeruginosa [8] = assay: Bactericidal activity against Pseudomonas aeruginosa PAO1 ATCC 47085 in stationary-phase assessed as reduction in bacterial burden at 4 times MIC99 after 4 hrs by time-kill assay; format: functional, organism-based; outline: as §2
Caenorhabditis elegans [9] = assay: Toxicity in juvenile L1 stage of Caenorhabditis elegans N2 assessed as nematode death at 64 ug/ml incubated for 96 hrs measured every 12 hrs; format: organism-based; settings: in vivo
Outline: (§4)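 C. elegans N2 kept on NGM agar at 22 °C. Compound mixed into molten NGM agar at 64 μg/mL. L4 adults, L1 juveniles and synchronized eggs transferred onto test plates and held at 22 °C for 96 h. Death, development and egg production checked every 12 h.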

Caenorhabditis elegans [10] = assay: Toxicity in Caenorhabditis elegans N2 assessed as effect on viable eggs production treated at high concentration; format: organism-based; settings: in vivo; outline: as §4
Pseudomonas aeruginosa [11] = assay: Antibacterial activity against Pseudomonas aeruginosa PAO1 ATCC 47085 assessed as increase in outer membrane permeability at 4 times MIC99 by fluorescent probe 1-N-phenylnaphthylamine based fluorescence assay; format: functional, organism-based
Outline: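 P. aeruginosa PAO1 from a culture at OD600 ~0.5, washed and resuspended in 5 mM HEPES pH 7.2. NPN added to 10 μM final and sodium azide to 10 mM final, then 30 min at room temperature in darkness. Compound added at 4× or 1× MIC99 and NPN fluorescence recorded continuously (ex 350/em 420 nm). Gentamicin at 4× MIC99 as positive control. Three independent experiments.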

Staphylococcus aureus [12] = assay: Bactericidal activity against Staphylococcus aureus RN4220 ATCC 35556 assessed as reduction in bacterial burden; format: functional, organism-based; outline: as §3
Pseudomonas aeruginosa [13] = assay: Bactericidal activity against Pseudomonas aeruginosa PAO1 ATCC 47085 assessed as reduction in bacterial burden; format: functional, organism-based; outline: as §3
Pseudomonas aeruginosa [14] = assay: Antibiofilm activity against Pseudomonas aeruginosa PAO1 ATCC 47085 at < 1024 ug/ml after 24 hrs by crystal violet staining-based spectrophotometry; format: functional, organism-based
Outline: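 PAO1 grown 2 h in LB at 37 °C with shaking, then diluted 1:1000 in 10% LB-PBS to 3 × 10⁵ CFU/mL and mixed with serially diluted compound. Biofilms grown on peg lids 24 h at 37 °C, static. Pegs washed, stained with 0.1% crystal violet for 15 min, dye eluted in 95% ethanol and read at 600 nm. Control was 10% LB-PBS.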

Compound | MIC99 (Staphylococcus aureus [2]) [µg/mL] | MIC99 (Escherichia coli) [µg/mL] | MIC99 (Pseudomonas aeruginosa [3]) [µg/mL] | other results
CN(C)[C@@H]1C(O)=C(C(N)=O)C(=O)[C@@]2(O)C(O)=C3C(=O)c4c(O)cccc4[C@@](C)(O)[C@H]3C[C@@H]12 |  |  |  | Activity (Pseudomonas aeruginosa [1]): Active
O=C(NCCCCCCCCCCCCNC(=O)NC(c1ccccc1)c1ccccc1)NC(c1ccccc1)c1ccccc1 | > 256 | > 256 | > 256 | 
S=C(NCCCCCCCCCCCCNC(=S)NC(c1ccccc1)c1ccccc1)NC(c1ccccc1)c1ccccc1 | > 256 | > 256 | > 256 | 
CCn1cc(C(=O)O)c(=O)c2cc(F)c(N3CCNCC3)cc21 [NORFLOXACIN] | 0.5 (≈ 1.57 µM) | 0.25 (≈ 0.783 µM) | 0.5 (≈ 1.57 µM) | Activity (Staphylococcus aureus [4]): Active; Activity (Pseudomonas aeruginosa [1]): Active; Activity (Pseudomonas aeruginosa [5]): 4 deltalog10CFU/ml; Activity (Staphylococcus aureus [6]): inactive; Activity (Staphylococcus aureus [7]): 2 deltalog10CFU/ml
Cl.Cl.O=C(NCCCNCCCCCNCCCNC(=O)NC(c1ccccc1)c1ccccc1)NC(c1ccccc1)c1ccccc1 | 10.7 | 6 | 13.3 | 
Cl.Cl.S=C(NCCCNCCCCCNCCCNC(=S)NCc1ccccc1)NCc1ccccc1 | 32 | 32 | 256 | 
S=C(NCCCNCCCCNCCCNC(=S)NC(c1ccccc1)c1ccccc1)NC(c1ccccc1)c1ccccc1 | 3.8 (≈ 5.82 µM) | 6.2 (≈ 9.49 µM) | 10.4 (≈ 15.9 µM) | 
CC1(C)S[C@@H]2[C@H](NC(=O)[C@H](N)c3ccccc3)C(=O)N2[C@H]1C(=O)O [AMPICILLIN] | 0.125 (≈ 0.358 µM) |  | 128 (≈ 366 µM) | Activity (Pseudomonas aeruginosa [8]): inactive; Activity (Staphylococcus aureus [4]): Active; Activity (Pseudomonas aeruginosa [5]): inactive; Activity (Staphylococcus aureus [6]): inactive
Cl.Cl.O=C(NCCCNCCCCCNCCCNC(=O)NCCC(c1ccccc1)c1ccccc1)NCCC(c1ccccc1)c1ccccc1 | 13.3 | 6 | 26.7 | 
NCCCNCCCCNCCCN [SPERMINE] | > 512 | > 512 | > 512 | 
GENTAMICIN [listing 1 of 2 here] |  |  |  | Activity (Caenorhabditis elegans [9]): Toxic; Activity (Caenorhabditis elegans [10]): Toxic
O=C(NCCCCCCCCCCCNC(=O)NCCC(c1ccccc1)c1ccccc1)NCCC(c1ccccc1)c1ccccc1 | > 256 | > 256 | > 256 | 
Cl.Cl.O=C(NCCCNCCCCCNCCCNC(=O)NCc1ccccc1)NCc1ccccc1 | 107 | 64 | 213 | 
Cl.Cl.O=C(NCCCNCCCCCNCCCNC(=O)NCC(c1ccccc1)c1ccccc1)NCC(c1ccccc1)c1ccccc1 | 18.7 | 4 | 26.7 | 
GENTAMICIN [listing 2 of 2 here] |  |  |  | Activity (Pseudomonas aeruginosa [11]): Active
O=C(NCCCCCCCCCCCCNC(=O)NCC(c1ccccc1)c1ccccc1)NCC(c1ccccc1)c1ccccc1 | > 256 | > 256 | > 256 | 
O=c1[nH]cc(F)c(=O)[nH]1 [FLUOROURACIL] |  |  |  | Activity (Caenorhabditis elegans [9]): Toxic; Activity (Caenorhabditis elegans [10]): Toxic
COLISTIN | > 16 |  | < 0.125 | Activity (Staphylococcus aureus [12]): Active; Activity (Pseudomonas aeruginosa [13]): Active
NCCCCNCCCN [SPERMIDINE] | > 512 | > 512 | > 512 | 
S=C(NCCCNCCCCNCCCNC(=S)NCCC(c1ccccc1)c1ccccc1)NCCC(c1ccccc1)c1ccccc1 | 4.9 (≈ 6.91 µM) | 10.4 (≈ 14.7 µM) | 29.2 (≈ 41.2 µM) | 
Cl.Cl.S=C(NCCCNCCCCCNCCCNC(=S)NC(c1ccccc1)c1ccccc1)NC(c1ccccc1)c1ccccc1 | 6.7 | 6 | 13.3 | 
NC[C@H]1O[C@H](O[C@H]2[C@H](O)[C@@H](O[C@H]3O[C@H](CO)[C@@H](O)[C@H](N)[C@H]3O)[C@H](N)C[C@@H]2N)[C@H](O)[C@@H](O)[C@@H]1O [KANAMYCIN] | 8 (≈ 16.5 µM) | 8 (≈ 16.5 µM) | 32 (≈ 66 µM) | Activity (Pseudomonas aeruginosa [8]): inactive; Activity (Pseudomonas aeruginosa [14]): inactive; Activity (Staphylococcus aureus [4]): Active; Activity (Pseudomonas aeruginosa [5]): inactive; Activity (Staphylococcus aureus [6]): inactive
O=[N+]([O-])c1ccc(O)c([N+](=O)[O-])c1 |  |  |  | Activity (Staphylococcus aureus [12]): Active; Activity (Pseudomonas aeruginosa [13]): Active
Cl.Cl.S=C(NCCCNCCCCCNCCCNC(=S)NCCC(c1ccccc1)c1ccccc1)NCCC(c1ccccc1)c1ccccc1 | 9.3 | 10 | 32 | 
Cl.Cl.O=C(NCCCNCCCCCNCCCNC(=O)Nc1ccccc1)Nc1ccccc1 | > 256 | > 256 | > 256 | 
O=C(NCCCNCCCCNCCCNC(=O)NCC(c1ccccc1)c1ccccc1)NCC(c1ccccc1)c1ccccc1 | 11.3 (≈ 17.4 µM) | 4.4 (≈ 6.78 µM) | 18.6 (≈ 28.7 µM) | 
